CHO parental Ca = counter-screen for OX1R antagonists: effect in parental CHO cells; parental CHO-K1, ATP-induced calcium, Fluo-8 fluorescence; inhibition, % at 5.6 µM; actives 0.63% (n = 330,000); AID 463079;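 active = inhibition above that plate's mean sample inhibition plus 3 SD, cut at about 26% in these data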;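 note: 0% = ATP-challenged DMSO wells and 100% = DMSO wells without ATP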
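Material – parental CHO cells · Reagent – ATP stimulus · Compound – single nominal dose of 5.6 µM per compound · Detection – Fluo-8 fluorescence · Read-out basis – percent inhibition of calcium signal · Controls – ATP-challenged DMSO wells low, unchallenged DMSO wells high · Repeats – no replicates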
OX1R antag-1 = antagonists of human orexin 1 receptor (OX1R) | O43613 | OX1R-expressing cells, FRET antagonist read-out | inhibition, % at 6.6 µM | actives 1.8% (n = 330,000) | AID 485270; in the data active = inhibition mostly above about 38%, no sharp cut-off; inactive = mostly below about 40%;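 note: 0% = agonist challenge alone and 100% = reference antagonist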
Target sequence (O43613 whole entry, looked up): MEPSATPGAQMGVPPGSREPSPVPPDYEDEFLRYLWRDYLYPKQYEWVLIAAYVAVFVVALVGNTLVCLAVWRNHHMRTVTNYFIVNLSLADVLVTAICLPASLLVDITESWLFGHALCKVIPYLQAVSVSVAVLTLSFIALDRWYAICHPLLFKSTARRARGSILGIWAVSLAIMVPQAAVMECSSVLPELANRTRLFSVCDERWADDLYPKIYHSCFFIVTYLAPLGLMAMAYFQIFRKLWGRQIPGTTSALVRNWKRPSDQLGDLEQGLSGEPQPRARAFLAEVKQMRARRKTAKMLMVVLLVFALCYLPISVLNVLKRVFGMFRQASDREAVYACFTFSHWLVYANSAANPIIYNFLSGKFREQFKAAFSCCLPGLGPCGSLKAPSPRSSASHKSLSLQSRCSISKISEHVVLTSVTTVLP
EP2 modulator = modulates human prostaglandin E2 receptor EP2 signaling; P43116; actives 0.83% (n = 260,000); AID 940; EP2-expressing cells, cAMP HTRF FRET, PGE2 co-stimulation; induction, % at 25 µM;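 active = compounds whose cAMP rise, as percent of the full-agonist control response, exceeds 60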;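 note: rat C6 glioma line stably carrying human EP2 under a CMV promoter; the protocol text gives 20 µM as final concentration; 100% = response of wells given 1 µM PGE2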
OX1R antag-2 = human HCRTR1 antagonism; CHO/OX1R cells, Fluo-8 calcium fluorescence, orexin A; inhibition, % at 5 µM; actives 0.43% (n = 330,000);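 active = inhibition above its plate's threshold, mean inhibition of all tested compounds on the plate plus 3 SD, cut at about 37% in these data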;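 note: 0% = orexin A challenge wells and 100% = SB-334867-A antagonist wells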
GPR7 antagonist = antagonists of human GPR7 (neuropeptides B/W receptor 1) | GPR7-expressing cells, fluorescence antagonist assay | inhibition, % at 4.4 µM | actives 1.1% (n = 290,000) | AID 1861; in the data active = inhibition above about 16%, passing the limit was not always enough;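 note: cells stimulated with the agonist NPW; 0% = agonist with vehicle and 100% = vehicle without agonist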
EP2 antag = EP2 receptor (human) inhibition; C6 glioma cells expressing human EP2, cAMP TR-FRET; cells stimulated with saturating PGE2; AID 1422; actives 0.52% (n = 260,000); P43116; inhibition, % at 25 µM;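 active = percent inhibition above 40 after rounding to a whole number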;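 note: rat C6 glioma host cells with rolipram phosphodiesterase inhibitor present; the protocol text gives 20 µM as final concentration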
GPR7 antag cf = confirmation of human GPR7 antagonists; actives 52% (n = 2,400); shares compounds with GPR7 antagonist; GPR7-expressing cells, calcium fluorescence antagonist mode; inhibition, % at 4.4 µM; AID 1952; in the data active = inhibition above about 24%;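 note: stimulated with the GPR7 agonist NPW; 0% = agonist plus vehicle and 100% = vehicle alone without agonist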
MCHR1 antagonist = antagonizes human MCHR1, a GPR7 antagonist counter-screen. actives 62% (n = 2,400). AID 2148. shares compounds with GPR7 antagonist. inhibition, % at 4.4 µM. MCHR1-expressing cells, fluorescence antagonist assay; in the data active = inhibition above about 22%;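 note: 0% = vehicle with agonist and 100% = vehicle without agonist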
Active calls of the source: *; . = not tested or not shown. Shown are actives, neighbours in structure and some others; about 3.7% of the full set was active somewhere.

SMILES	CHO parental Ca	OX1R antag-1	EP2 modulator	OX1R antag-2	GPR7 antagonist	EP2 antag	GPR7 antag cf	MCHR1 antagonist
Cc1ccc(SCc2c(C(=O)N/N=C/c3ccccc3)nnn2-c2nonc2N)cc1	-46.6	47.2	-35.5	22.1	-10.1	7.7	.	.
COCCNC(=O)Cn1cc(C(=S)N2CCCCC2)c2ccccc21	-12.8	15.3	-5.4	-21.4	24.5*	1.5	-5.9	3.0
CC(=O)c1cccc(NS(=O)(=O)c2csc(C(N)=O)c2)c1	2.5	-8.6	.	-26.4	-4.9	.	.	.
CCOC(=O)N1CCN(C(=O)C(=O)Nc2ccc3nc4n(c(=O)c3c2)CCCCC4)CC1	-15.9	8.0	-25.4	-32.5	1.1	10.2	.	.
CCOC(=O)c1c(CN2CCCCC2)n(C)c2cc(Br)c(O)c(CN(C)C)c12	-19.2	17.6	9.6	-37.2	-4.4	9.2	.	.
COc1ccc(CC(=O)NC(=S)Nc2ccc(S(N)(=O)=O)cc2)cc1	17.1	2.3	-11.4	8.6	19.8	17.1	.	.
CCc1ccc(N2C(=O)C3NN=C(C(=O)OCc4ccccc4)C3C2=O)cc1 (stereo unspecified)	-23.9	13.1	19.5	-11.4	-3.9	8.4	.	.
O=C(Nc1ccccc1)NC1CCS(=O)(=O)C1 (stereo unspecified)	-5.2	-1.5	16.5	-6.4	-7.7	15.1	.	.
O=C(Nc1ccc(-n2nncc2-c2ccco2)cc1)c1ccc(F)cc1	-14.2	17.8	-8.4	4.8	22.5*	7.2	40.0*	72.8*
Cn1cc(SCC(=O)NCCc2ccccc2)c2ccccc21	-17.0	9.6	-48.9	-17.6	5.6	1.1	.	.
CCc1ccc(Cn2nnc(C(=O)NCc3ccccc3OC)c2N)cc1	4.2	10.8	6.3	-3.7	24.8*	3.9	-0.6	-2.0
CC(=O)c1cccc(NC(=O)c2ccc(N(Cc3ccc(C)cc3)S(C)(=O)=O)cc2)c1	6.7	25.7	-43.4	-2.8	36.7*	9.9	15.8	49.5*
Cc1cc2ccccn2c1C(=O)c1ccccc1F	-3.6	21.5	.	-18.5	5.7	.	.	.
CCc1ccc(NC(=O)c2nc(S(=O)(=O)Cc3ccccc3)ncc2Cl)cc1	57.3*	23.5	.	63.2*	56.1*	.	88.1*	102.8*
COC(=O)C1CCCCN1C(=O)c1cc(COc2cccc3cnccc23)on1 (stereo unspecified)	53.8*	37.2	.	27.4	35.4*	.	28.0*	53.0*
CSc1nc2ccccc2n1CC(=O)Nc1cc(C(F)(F)F)ccc1N1CCOCC1	-10.6	5.9	-8.7	-29.3	36.5*	5.8	38.3*	25.8*
CN(Cc1ccc(N(C)C)cc1)C(=O)c1cc2ccccc2o1	6.1	21.0	.	6.5	40.9*	.	10.4	26.2*
Cc1ccccc1N(CC(=O)NC1CCCCC1)C(=O)CCCC(=O)Nc1ccccn1	-25.4	11.1	.	-31.8	38.2*	.	33.3*	17.9
NS(=O)(=O)c1ccc(CCNC(=O)COC(=O)CC(c2ccccc2)c2ccccc2)cc1	-7.4	23.9	-50.1	-20.6	52.4*	8.2	2.2	69.3*
CC(C)C[C@H]1CN=C(Nc2ccccc2)N1CC1CCC(C)CC1 (stereo partly specified)	-10.9	18.8	.	-35.6	33.2*	.	29.7*	21.8*
Cc1cccn2c(=O)c3cc(C(=O)NCC4CCCO4)c(=N)n(C(C)C)c3nc12 (stereo unspecified)	.	.	-39.7	.	.	4.3	.	.
CC(=O)/C(N=Nc1c(C)n(C)n(-c2ccccc2)c1=O)=C(\C)O	-7.8	34.7	-4.4	-4.2	27.8*	5.2	0.5	-3.5
O=C(NNC(=O)c1ccc(-c2ccccc2)cc1)Nc1ccccc1F	-13.9	20.7	.	-16.6	-16.2	.	.	.
Cc1ccc(NC(=O)C(C)OC(=O)c2n[nH]c3ccccc23)cc1 (stereo unspecified)	-6.9	29.5	.	-30.2	.	.	.	.
CCS(=O)(=O)N1CCCC(C(=O)NCCc2ccc(C)cc2)C1 (stereo unspecified)	-7.4	-7.0	14.5	-7.7	-2.2	6.3	.	.
SMILES	CHO parental Ca	OX1R antag-1	EP2 modulator	OX1R antag-2	GPR7 antagonist	EP2 antag	GPR7 antag cf	MCHR1 antagonist
CCC(C)(C)n1nnnc1CN(Cc1ccc(OC)cc1)Cc1cc2c(C)ccc(C)c2[nH]c1=O	.	.	-32.3	.	.	9.5	.	.
Cc1csc(NC(=O)CSc2nnc(Cc3cccn3C)n2CCc2ccccc2)n1	-25.0	15.9	15.9	-14.3	27.5*	5.0	15.5	16.1
CCNC(=S)Nc1cccc([N+](=O)[O-])c1	10.2	23.9	2.2	3.0	-11.1	6.7	.	.
CCS(=O)(=O)c1ncc(Cl)c(C(=O)Nc2ccc(S(=O)(=O)N3CCC(C)CC3)cc2)n1	40.9*	46.5*	.	24.5	58.4*	.	88.6*	95.0*
N#C/C(=C/c1ccc(N2CCCCCC2)o1)c1cccc(F)c1	-12.8	10.9	-14.9	-17.1	-2.8	2.0	.	.
CC(C)NC(=O)c1cc(-c2ccc3c(c2)OCO3)on1	4.5	8.1	.	-33.4	43.7*	.	0.0	11.6
COc1ccc(/C=C/C(=O)OCC(=O)N2CC(=O)Nc3ccccc32)cc1	-9.5	25.3	-16.9	-10.8	-1.1	1.8	.	.
CCCCCCCN1C(Nc2ccccc2)=NC[C@@H]1CC(C)C	-13.6	19.9	.	-17.6	44.3*	.	39.6*	34.0*
CCN(CC)S(=O)(=O)c1ccc2oc(SCC(=O)NC3CC3)nc2c1	-12.8	5.7	.	-13.4	-3.7	.	.	.
CCOc1ccc(-c2nnc(N)s2)cc1	-6.0	10.0	-8.7	-10.7	29.0*	5.6	-3.8	-4.3
CC(NC(=O)C1CCN(C(=O)Nc2ccccc2)CC1)c1ccccc1Cl (stereo unspecified)	-2.8	5.3	.	-3.2	.	.	.	.
CC(C)n1cc(NC(=O)c2cc(-c3ccccc3)on2)cn1	-4.6	10.6	-90.8	-11.6	24.3*	21.8	14.3	30.0*
CCN(CC)S(=O)(=O)c1cccc(NC(=O)CC2CCCC2)c1	-9.2	19.9	.	-24.7	-6.2	.	.	.
O=[N+]([O-])c1ccc(-c2nn(-c3ccccc3)cc2/C=N/n2c(-c3ccncc3)n[nH]c2=S)cc1	-18.9	5.4	-28.2	-11.7	-2.7	2.7	.	.
O=C(C#Cc1ccccc1)c1ccco1	16.4	23.3	.	25.1	56.3*	.	57.6*	66.4*
O=C(COC(=O)C1CC2C=CC1C2)NCCc1ccccc1 (stereo unspecified)	10.4	15.8	-11.4	1.7	25.1*	3.4	12.3	1.5

Bioassay records as filed in PubChem.
